ChEMBL document CHEMBL4190303, “Chemical Constituents of Propolis from Vietnamese Trigona minor and Their Antiausterity Activity against the PANC-1 Human Pancreatic Cancer Cell Line” (2017)
The source made the active and inactive calls. The calls are words filed in the database; no cut-off is given here.

Key:
PANC-1 [1] = assay: Antiausteritic activity against human PANC1 cells in nutrient-deprived medium assessed as decrease in cell viability measured after 24 hrs by WST-8 assay; type: functional
PANC-1 [2] = assay: Antiausteritic activity against human PANC1 cells in nutrient-deprived medium assessed as changes in cell morphology at 5 uM after 24 hrs by ethidium bromide/acridine orange staining based phase contrast microscopy; type: functional
Procedure, shortened: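 PANC-1 seeded in 60 mm dishes (1 × 10^6), grown 24 h in DMEM at 37 °C, 5% CO2, washed twice with PBS, then switched to NDM with or without compound. After 24 h, EB/AO reagent added for 5 min. Imaged at 40× in fluorescence and phase-contrast modes. AO marks live cells green, EB marks dead cells red.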

PANC-1 [3] = assay: Inhibition of colony formation in human PANC1 cells after 10 days by crystal violet staining based assay; type: functional, cell-based
Procedure, shortened: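 500 cells/well plated in DMEM and allowed to attach for 24 h at 37 °C, 5% CO2. Treated at 12.5, 25 and 50 μM in DMEM and grown for 10 days. Cells washed with PBS, fixed in 4% formaldehyde, stained with crystal violet for 10 min. Three independent repeats.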

Which PC50 (PANC-1 [1]) does the source give for C/C(=C\CC[C@@H](C)[C@H]1CC[C@@]2(C)[C@@H]3CC[C@H]4C(C)(C)[C@@H](O)CC[C@@]45C[C@@]35CC[C@]12C)C(=O)O [MANGIFEROLIC ACID] here?
Its PC50 is >100 µM.

C/C(=C\CC[C@@H](C)[C@H]1CC[C@@]2(C)[C@@H]3CC[C@H]4C(C)(C)C(=O)CC[C@@]45C[C@@]35CC[C@]12C)C(=O)O [MANGIFERONIC ACID] was tested. Which PC50 (PANC-1 [1]) did it give?
Its PC50 is >100 µM.

How did the Activity (PANC-1 [2]) turn out when C/C(=C\C(O)C[C@@H](C)[C@H]1CC[C@@]2(C)[C@@H]3CC[C@H]4C(C)(C)[C@H](O)CC[C@@]45C[C@@]35CC[C@]12C)C(=O)O (stereo in doubt; 5) [listing 1 of 2 here] was run?
Its Activity is “Active”.

And the inhibition (PANC-1 [3])?
Its inhibition is “Dose-dependent effect”.

Which PC50 (PANC-1 [1]) does the source give for C/C(=C\C(O)C[C@@H](C)[C@H]1CC[C@@]2(C)[C@@H]3CC[C@H]4C(C)(C)[C@@H](O)CC[C@@]45C[C@@]35CC[C@]12C)C(=O)O (some centres undefined) here?
Its PC50 is 64.4 µM.

How did the PC50 (PANC-1 [1]) turn out when CC(=O)/C=C/C[C@@H](C)[C@H]1CC[C@@]2(C)[C@@H]3CC[C@H]4C(C)(C)[C@@H](O)CC[C@@]45C[C@@]35CC[C@]12C was run?
The PC50 was 16.4 µM.

Which PC50 (PANC-1 [1]) does the source give for C[C@H](CC/C=C(\CO)C(=O)O)[C@H]1CC[C@@]2(C)[C@@H]3CC[C@H]4C(C)(C)C(=O)CC[C@@]45C[C@@]35CC[C@]12C here?
The PC50 was 93.8 µM.

With C/C(=C\C(O)C[C@@H](C)[C@H]1CC[C@@]2(C)[C@@H]3CC[C@H]4C(C)(C)[C@H](O)CC[C@@]45C[C@@]35CC[C@]12C)C(=O)O (stereo in doubt; 5) [listing 2 of 2 here] as the compound, how does the PC50 (PANC-1 [1]) read?
The PC50 was 4.3 µM.

For CC(C)=CCC[C@@H](C)[C@H]1CC[C@@]2(C)[C@@H]3CC[C@H]4C(C)(C)C(=O)CC[C@@]45C[C@@]35CC[C@]12C [CYCLOARTENONE], which PC50 (PANC-1 [1]) is on record?
Its PC50 is >100 µM.

How did the PC50 (PANC-1 [1]) turn out when CC(=O)O[C@H]1C(=O)[C@@]2(C)[C@H]([C@H](OC(=O)c3ccccc3)[C@]3(O)C[C@H](OC(=O)[C@H](O)[C@@H](NC(=O)c4ccccc4)c4ccccc4)C(C)=C1C3(C)C)[C@]1(OC(C)=O)CO[C@@H]1C[C@@H]2O [PACLITAXEL] was run?
The PC50 was >100 µM.

With CC(C)=CCC[C@@H](C)[C@H]1CC[C@@]2(C)C3=C(CC[C@]12C)[C@@]1(C)CC[C@H](O)C(C)(C)[C@@H]1CC3 [LANOSTEROL] as the compound, how does the PC50 (PANC-1 [1]) read?
Its PC50 is 68.7 µM.

Which PC50 (PANC-1 [1]) does the source give for CC(=O)OC/C(=C\CC[C@@H](C)[C@H]1CC[C@@]2(C)[C@@H]3CC[C@H]4C(C)(C)[C@@H](O)CC[C@@]45C[C@@]35CC[C@]12C)C(=O)O here?
The PC50 was 22.6 µM.

With C[C@H](CC/C=C(\CO)C(=O)O)[C@H]1CC[C@@]2(C)[C@@H]3CC[C@H]4C(C)(C)[C@H](O)CC[C@@]45C[C@@]35CC[C@]12C as the compound, how does the PC50 (PANC-1 [1]) read?
Its PC50 is 3.7 µM.

C[C@H](CC/C=C(\CO)C(=O)O)[C@H]1CC[C@@]2(C)[C@@H]3CC[C@H]4C(C)(C)[C@@H](O)CC[C@@]45C[C@@]35CC[C@]12C was tested. Which PC50 (PANC-1 [1]) did it give?
The PC50 was 47.6 µM.

CC(=O)OC/C(=C\CC[C@@H](C)[C@H]1CC[C@@]2(C)[C@@H]3CC[C@H]4C(C)(C)C(=O)CC[C@@]45C[C@@]35CC[C@]12C)C(=O)O was tested. Which PC50 (PANC-1 [1]) did it give?
Its PC50 is 77.5 µM.

How did the PC50 (PANC-1 [1]) turn out when COc1cc(C[C@H]2C(=O)OC[C@@H]2Cc2ccc(OC)c(OC)c2)ccc1O [ARCTIGENIN] was run?
The PC50 was 0.8 µM.

With C/C(=C\C(O)C[C@@H](C)[C@H]1CC[C@@]2(C)[C@@H]3CC[C@H]4C(C)(C)C(=O)CC[C@@]45C[C@@]35CC[C@]12C)C(=O)O (some centres undefined) as the compound, how does the PC50 (PANC-1 [1]) read?
Its PC50 is 16.8 µM.

With C/C(=C\C(O)C[C@@H](C)[C@H]1CC[C@@]2(C)[C@@H]3CC[C@H]4C(C)(C)[C@H](O)CC[C@@]45C[C@@]35CC[C@]12C)C(=O)O (stereo in doubt; 4) as the compound, how does the PC50 (PANC-1 [1]) read?
The PC50 was 16.1 µM.

With COC(=O)OC/C(=C\CC[C@@H](C)[C@H]1CC[C@@]2(C)[C@@H]3CC[C@H]4C(C)(C)C(=O)CC[C@@]45C[C@@]35CC[C@]12C)C(=O)O as the compound, how does the PC50 (PANC-1 [1]) read?
The PC50 was 32.9 µM.
